ChEMBL document CHEMBL2169863, “Discovery, structure-activity relationship, and biological evaluation of noninhibitory small molecule chaperones of glucocerebrosidase” (J Med Chem, 2012)
The source made the active and inactive calls.

Assays:
[1] = Activation of alpha-galactosidase using 4-MU-alpha-galactose as substrate
[2] = biological target: Lysosomal alpha-glucosidase (Homo sapiens) (UniProt P10253); experiment: Activation of alpha-glucosidase using 4-MU-alpha-glucose as substrate
[3] = system: T1, Lysosomal acid glucosylceramidase (Homo sapiens), P04062 [N409S]; experiment: Activation of glucocerebrosidase N370S mutant in Gaucher patient spleen homogenates using 4-methylumbelliferone-Glc as substrate assessed as half-maximal activation concentration incubated for 5 mins prior to substrate addition measured after 30 to 45 mins by fluorimetric analysis; type: tissue-based
T1 sequence (whole entry): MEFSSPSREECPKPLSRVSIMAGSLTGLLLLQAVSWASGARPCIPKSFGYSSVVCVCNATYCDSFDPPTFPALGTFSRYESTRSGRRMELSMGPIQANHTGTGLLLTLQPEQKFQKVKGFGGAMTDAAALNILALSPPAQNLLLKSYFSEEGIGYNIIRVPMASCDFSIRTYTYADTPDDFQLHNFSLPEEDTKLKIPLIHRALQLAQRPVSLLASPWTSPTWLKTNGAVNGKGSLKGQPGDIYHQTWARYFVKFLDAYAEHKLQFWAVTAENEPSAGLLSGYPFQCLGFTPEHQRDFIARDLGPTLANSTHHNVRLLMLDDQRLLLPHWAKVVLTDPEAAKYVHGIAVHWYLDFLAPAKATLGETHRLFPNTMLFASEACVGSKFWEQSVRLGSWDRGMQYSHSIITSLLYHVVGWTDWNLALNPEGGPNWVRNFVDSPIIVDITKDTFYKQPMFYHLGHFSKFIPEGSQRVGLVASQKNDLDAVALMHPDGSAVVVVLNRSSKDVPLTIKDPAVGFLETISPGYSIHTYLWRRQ
Method in brief: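 Spleen homogenate (27 μg final) in pH 5 citrate/phosphate buffer with KCl, NaCl, MgCl₂ and 0.01% Tween-20. Compound was titrated 0.5 nM to 58 μM and preincubated 5 min at room temperature. Reaction used 1 mM 4MU-Glc for 30−45 min at 37 °C and was stopped with NaOH/glycine pH 10. Read-out was fluorescence at Ex 365/Em 440 nm. AC₅₀ is the average of N = 2.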

| Activity [1] | Activity [2] | Activity [3] | SMILES |
| --- | --- | --- | --- |
| inactive | inactive | 3.26 µM | CCc1ccc(NC(=O)c2cnn3c(C)cc(C)nc23)cc1 |
| inactive | inactive | 1.63 µM | Cc1ccc(NC(=O)c2cnn3c(C)cc(C)nc23)cc1 |
| inactive | inactive | 32.6 µM | CC(=O)c1cccc(NC(=O)c2cnn3c(C)cc(C)nc23)c1 |
| inactive | inactive | 16.3 µM | Cc1cc(C)n2ncc(C(=O)Nc3ccccc3C)c2n1 |
| inactive | inactive | 8.19 µM | COc1ccc(NC(=O)c2cnn3c(C)cc(C)nc23)cc1 |
| inactive | inactive | 8.19 µM | Cc1cc(C)n2ncc(C(=O)Nc3ccccc3)c2n1 |
| inactive | inactive | inactive | CC(=O)Nc1ccc(NC(=O)c2cnn3c(C)cc(C)nc23)cc1 |
| inactive | inactive | 8.19 µM | Cc1cc(-c2ccccc2)nc2c(C(=O)Nc3ccc4c(c3)CCC4)cnn12 |
| inactive | inactive | 12.9 µM | CCc1ccc(NC(=O)c2cnn3c(C)cc(-c4ccccc4)nc23)cc1 |
| inactive | inactive | 1.46 µM | COc1ccc(NC(=O)c2cnn3c(C)cc(C)nc23)cc1F |
| inactive | inactive | inactive | Cc1cc(C)n2ncc(C(=O)Nc3ccncc3)c2n1 |
| inactive | inactive | 20.6 µM | Cc1cc(C)n2ncc(C(=O)Nc3ccc(C#N)cc3)c2n1 |
| inactive | inactive | inactive | COc1ccc(NC(=O)c2cnn3c(-c4ccccc4)cc(C)nc23)cc1 |
| inactive | inactive | 51.7 µM | Cc1cc(C)n2ncc(C(=O)NCc3ccccc3)c2n1 |
| inactive | inactive | inactive | CC(=O)Nc1cccc(NC(=O)c2cnn3c(C)cc(C)nc23)c1 |
| inactive | inactive | 1.46 µM | Cc1cc(C)n2ncc(C(=O)Nc3ccc(C)c(C)c3)c2n1 |
| inactive | inactive | inactive | Cc1cc(-c2ccccc2)n2ncc(C(=O)Nc3ccc(Cl)c(Cl)c3)c2n1 |
| inactive | inactive | inactive | Cc1cc(-c2ccccc2)n2ncc(C(=O)Nc3ccccc3Sc3ccccc3)c2n1 |
| inactive | inactive | 6.51 µM | Cc1cccc(NC(=O)c2cnn3c(C)cc(C)nc23)c1 |
| inactive | inactive | 2.06 µM | COc1ccc(NC(=O)c2cnn3c(C)cc(C)nc23)cc1Cl |
| inactive | inactive | inactive | Cc1cc(C)n2ncc(C(=O)Nc3cccc(C#N)c3)c2n1 |
| inactive | inactive | 18.3 µM | Cc1cc(C)n2ncc(C(=O)Nc3ccccc3Sc3ccccc3)c2n1 |
| inactive | inactive | inactive | Cc1ccc(NC(=O)c2cnn3c(-c4ccccc4)cc(C)nc23)cc1 |
| inactive | inactive | – | Cc1cc(-c2ccccc2)nc2c(C(=O)Nc3ccc(Cl)c(Cl)c3)cnn12 |
| inactive | inactive | 163 µM | CC(=O)c1ccc(NC(=O)c2cnn3c(C)cc(C)nc23)cc1 |
| inactive | inactive | 25.9 µM | Cc1cc(C)n2ncc(C(=O)Nc3cc(Cl)cc(Cl)c3)c2n1 |

Second part, the compound before the results:

| SMILES | Activity [1] | Activity [2] | Activity [3] |
| --- | --- | --- | --- |
| CCc1ccc(NC(=O)c2cnn3c(C(F)F)cc(C4CC4)nc23)cc1 | inactive | inactive | – |
| O=C(Nc1ccc2c(c1)CCC2)c1cnn2c(C(F)F)cc(C3CC3)nc12 | inactive | inactive | – |
| Cc1cc(C)n2ncc(C(=O)NC3CCCCC3)c2n1 | inactive | inactive | 10.3 µM |
| Cc1cc(C)n2ncc(C(=O)Nc3ccc4c(c3)OCCO4)c2n1 | inactive | inactive | 10.3 µM |
| Cc1cc(C)n2ncc(C(=O)NCC(C)C)c2n1 | inactive | inactive | 32.6 µM |
| Cc1cc(C)n2ncc(C(=O)N[C@H]3CC[C@H](C(C)(C)C)CC3)c2n1 | inactive | inactive | 4.11 µM |
| Cc1ccc(NC(=O)c2cnn3c(C)cc(C)nc23)c(C)c1 | inactive | inactive | 13 µM |
| CNC(=O)c1cnn2c(C)cc(C)nc12 | inactive | inactive | inactive |
| Cc1cc(C)n2ncc(C(=O)Nc3ccc(C(C)(C)C)cc3)c2n1 | inactive | inactive | 2.31 µM |
| Cc1cc(C)n2ncc(C(=O)Nc3cccc(C(F)(F)F)c3)c2n1 | inactive | inactive | 41.1 µM |
| Cc1cc(C)n2ncc(C(=O)N3CCCC3)c2n1 | inactive | inactive | inactive |
| O=C(Nc1ccccc1Sc1ccccc1)c1cnn2c(C(F)(F)F)cc(C3CC3)nc12 | inactive | inactive | – |
| COc1ccc(NC(=O)c2cnn3c(C)cc(C)nc23)cc1OC | inactive | inactive | inactive |
| Cc1cc(C)n2ncc(C(=O)Nc3ccc4c(c3)CCC4)c2n1 | inactive | inactive | 2.59 µM |
| O=C(NC1CCCCC1)c1cnn2c(C(F)F)cc(C3CC3)nc12 | inactive | inactive | – |
| Cc1cc(C)n2ncc(C(=O)NCc3ccco3)c2n1 | inactive | inactive | 51.7 µM |
| Cc1cc(C)n2ncc(C(=O)Nc3ccc(S(C)(=O)=O)cc3)c2n1 | inactive | inactive | inactive |
| Cc1cc(C)n2ncc(C(=O)N[C@H]3CC[C@@H](C(C)(C)C)CC3)c2n1 | inactive | inactive | 25.9 µM |
| Cc1cc(C)n2ncc(C(=O)NC(C)C)c2n1 | inactive | inactive | inactive |
| COc1cc(NC(=O)c2cnn3c(C)cc(C)nc23)cc(OC)c1OC | inactive | inactive | inactive |
| Cc1cc(C)n2ncc(C(=O)Nc3ccc4c(c3)OCO4)c2n1 | inactive | inactive | 6.51 µM |
